CTSL1 counter = counter-screen for PFM18AAP inhibitors: inhibitors of F. hepatica cathepsin L1. inhibition, % at 5.96 µM. hit rate 0.49% among 300,000. recombinant F. hepatica cathepsin L1, Z-Leu-Arg-MCA fluorescence;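 active = inhibition above the mean of all tested compounds plus 3 SD, set per screening campaign, cut at about 17% in these data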;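 note: 0% = plate median of test compound wells and 100% = 1 µM Z-Phe-Ala-diazomethylketone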
GSTO1 inh = counter-screen for RBBP9 inhibitors: inhibitors of human GSTO1; hit rate 1.1% among 300,000; AID 1974; recombinant GSTO1, activity-based probe fluorescence polarization; inhibition, % at 5.96 µM;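 active = inhibition above the campaign mean inhibition plus 3 SD, cut at about 35% in these data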;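 note: 0% = GSTO1-1 with DMSO and 100% = wells lacking GSTO1-1 enzyme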
Target sequence (P78417 whole entry, looked up): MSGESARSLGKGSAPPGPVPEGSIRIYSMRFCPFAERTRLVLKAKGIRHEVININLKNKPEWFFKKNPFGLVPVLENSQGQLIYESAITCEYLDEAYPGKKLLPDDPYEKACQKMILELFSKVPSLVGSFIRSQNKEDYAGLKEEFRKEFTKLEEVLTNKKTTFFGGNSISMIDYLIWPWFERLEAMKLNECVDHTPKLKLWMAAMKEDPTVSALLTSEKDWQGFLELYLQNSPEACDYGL
UCH37 inh = inhibitors of human deubiquitinating enzyme UCH37. Q9Y5K5. purified proteasome/UCH37, Ub-AMC cleavage fluorescence. inhibition, % (test concentration not listed). hit rate 0.33% among 330,000. AID 588478;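 active = mean inhibition over replicate wells above about 20%, limit read from the data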;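 note: 0% = compound-free wells with enzyme and 100% = wells lacking proteasome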
Target sequence (Q9Y5K5 whole entry, looked up): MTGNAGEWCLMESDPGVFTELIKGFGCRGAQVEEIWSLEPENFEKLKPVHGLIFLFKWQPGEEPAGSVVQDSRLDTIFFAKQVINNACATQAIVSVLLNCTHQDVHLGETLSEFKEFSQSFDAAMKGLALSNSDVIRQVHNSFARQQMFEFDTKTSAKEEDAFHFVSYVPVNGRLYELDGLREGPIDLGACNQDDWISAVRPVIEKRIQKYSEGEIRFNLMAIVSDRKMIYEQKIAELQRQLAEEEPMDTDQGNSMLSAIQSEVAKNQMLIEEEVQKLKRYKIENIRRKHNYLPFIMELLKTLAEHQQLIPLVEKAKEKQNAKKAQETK
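assay system = human UCH37 enzyme supplied as purified proteasome complex | amount = proteasome at 0.15 nM in the dispensed enzyme solution | schedule = 30 min compound-proteasome preincubation then 25 min substrate reaction, room temperature | measured by = fluorescence, ex 355 nm, em 460 nm | benchmarks = no-proteasome wells (full inhibition) and compound-free wells (no inhibition)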
PP5 inh = PP5 (human) phosphatase inhibition; hit rate 0.18% among 320,000; AID 1987; inhibition, % at 6.7 µM; purified PP5c, OMFP substrate fluorescence;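 active = inhibition above the campaign's mean inhibition across all tested compounds plus 3 SD, cut at about 9.5% in these data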;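 note: 0% = DMSO only and 100% = 100 µM cantharidin control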
Apaf1 inhib = inhibitors of human Apaf-1 apoptosome; reconstituted apoptosome caspase-3 activity, DEVD-Rh110 fluorescence; inhibition, % at 20 µM; hit rate 0.71% among 330,000; active = inhibition of at least 40% at 20 µM;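 note: plate controls were DMSO wells for no effect and DEVD-CHO caspase inhibitor wells for full effect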
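Material: reconstituted apoptosome with Apaf-1, cytochrome c, caspase-9, procaspase-3, dATP / Buffer or medium: pH 7.5 Hepes buffer with CHAPS, BSA, DTT / Also added: cytochrome c with DEVD-Rh110 / Schedule: compound with Apaf-1, dATP, procaspase-3 30 min, then 50 min reaction, room temperature / Technique: rhodamine 110 fluorescence at Ex 480/Em 540 nm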
PAD4 inh = PAD4 (human) enzyme inhibition. Q9UM07. recombinant PAD4, RCA probe fluorescence polarization. hit rate 0.41% among 330,000. inhibition, % at 6.36 µM;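 active = percent inhibition above a cutoff equal to the mean of all tested compounds plus 3 SD, cut at about 15% in these data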;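 note: 0% = PAD4 with RCA probe and DMSO and 100% = probe without PAD4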
Apaf-1 inh conf2 = Apaf-1 inhibition, single-dose confirmed. shares compounds with Apaf1 inhib. reconstituted apoptosome, caspase-3 DEVD-Rh110 fluorescence. inhibition, % at 20 µM. hit rate 25% among 1,800;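 active = mean inhibition of at least 40% at 20 µM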;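 note: plate controls were DMSO wells for no effect and DEVD-CHO caspase inhibitor control wells for full effect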
Rh110 interf inh = Rh110 signal interference in Apaf-1 inhibitor counter-screen. shares compounds with Apaf1 inhib. Rh110 fluorescence interference, quenched caspase reaction. activation (fluorescence interference), % at 20 µM. 1,800 tested, under 10 active;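 active = signal rise of 40% or more at 20 µM, treated as a fluorescence artifact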
Fluor interf inh = counter-screen for Apaf-1 inhibitors: fluorescence interference, dose response; shares compounds with Apaf1 inhib; fluorescence interference counterscreen, Apaf-1 assay format; IC50, µM; 460 tested, under 10 active; AID 588538; call rule not given here
Numbers without * were called inactive; . = no result given. An excerpt weighted towards active compounds, which were near 2% of everything screened.

SMILES	CTSL1 counter	GSTO1 inh	UCH37 inh	PP5 inh	Apaf1 inhib	PAD4 inh	Apaf-1 inh conf2	Rh110 interf inh	others
O=C(CSCc1ccc(F)cc1)N1CCN(c2ccccc2)CC1	-3	-1	4	1	10	2	.	.
Cc1cc(/C=C2\SC(=O)N(C)C2=O)c(C)n1-c1ccc(S(N)(=O)=O)cc1	2	-24	0	2	7	-2	.	.
CC(=NNc1ncc(Br)cn1)c1ccc([N+](=O)[O-])cc1	.	.	4	.	.	.	.	.
O=c1c(C=NNc2ccccc2)c(Sc2nnnn2-c2ccccc2)nc2ccccn12	.	.	-1	.	.	.	.	.
CCCNc1c(F)c(F)c2c(C)c3ccccc3nc2c1F	2	20	1	4	51*	-7	33	4
COc1cccc2c1C(=O)C=C(C)C2=O	10	40*	18	4	56*	-6	65*	5	Fluor interf inh=>100
COc1cc2nc(Nc3ccc(C)c(Cl)c3)nc(N)c2cc1OC	0	-16	-29	6	45*	-2	35	14
CN1/C(=C\C(=O)COC(=O)c2ccc([N+](=O)[O-])o2)C(C)(C)c2ccccc21	-2	8	-1	4	56*	-15	6	0
CC(=O)Nc1cccc(C(=O)NC(C)c2ccc(-n3ccnc3)cc2)c1 (configuration not stated)	1	4	-1	2	41*	-1	35	3
O=C(OCc1nc2ccccc2s1)c1ccc(Br)o1	0	7	4	0	12	-2	.	.
CC(NC(=O)c1ccc(Br)o1)c1ccccc1 (configuration not stated)	-11	-6	3	-1	-22	-4	.	.
c1csc(-c2nc3c4ccccc4c4ccccc4c3[nH]2)c1	8	-20	-208	4	44*	1	32	12
CC(C)N1CCc2c(sc(NC(=O)c3ccc(S(=O)(=O)N4CCc5ccccc54)cc3)c2C(N)=O)C1	2	-20	1	4	46*	2	3	1
CCCCCCCCCCOC(=O)Cn1c(COc2ccc(OC)cc2)[n+](C)c2ccccc21	5	6	.	4	72*	-2	68*	17	Fluor interf inh=>100
CC(=NNS(=O)(=O)c1ccc(C(C)C)cc1)c1ccncc1	.	.	5	.	.	.	.	.
COc1ccc(N(CC(=O)NN=Cc2ccc(OC)c(OC)c2)S(=O)(=O)c2ccccc2)cc1	.	.	1	.	.	.	.	.
C[n+]1ccccc1C1CCCCC1=NNc1ccc([N+](=O)[O-])cc1[N+](=O)[O-] (configuration not stated)	.	.	1	.	.	.	.	.
C#CCOCCOCCOCCNc1nc(N2CCN(C(=O)CCCCCCCCCCNC(=O)[C@H](CO)n3cc(CCCSC)nn3)CC2)nc(N2CCN(C(=O)CCCCCCCCCCNC(=O)[C@H](CCCCN)n3cc(CCO)nn3)CC2)n1	.	.	3	.	74*	2	42*	10	Fluor interf inh=>100
COc1ccccc1C(CNC(=O)c1cccc(S(=O)(=O)Nc2ccc(C)cc2)c1)N(C)C (configuration not stated)	3	3	2	1	46*	3	28	7
CN(C)C(=O)c1ccc(NC(=O)COc2cccc(Oc3ccccc3)c2)cc1	5	1	4	1	61*	-1	35	5
O=C(O)C1CCN(C(=O)c2ccccc2Cl)CC1	-3	-1	5	-1	-20	4	.	.
Cc1[nH]n(-c2ccccc2)c(=O)c1/C=N\NC(=O)C1COc2ccccc2O1 (configuration not stated)	4	5	.	1	54*	-13	65*	-6	Fluor interf inh=>100
CN(C)C=Nc1c(Br)cc(Br)c2nonc12	-1	6	3	0	43*	-25	39	2
O=C(CSCc1ccccc1)NN=Cc1ccc(OCC(=O)N2CCCCC2)cc1	.	.	5	.	.	.	.	.
COc1cccc(NC(=S)NN=C2CCCCc3ccccc32)c1	.	.	-2	.	.	.	.	.
O=c1cc(-c2cccc3ccccc23)[nH][nH]1	1	27	6	1	10	-6	.	.

Screening results deposited in PubChem by several laboratories.
